Calls of active or inactive are those of the source. No cut-off for these calls is given here.

The test system of experiment [1] is Rattus norvegicus. In words: Estrogenicity in rats following 3 x 0.1 mg s.c. over 72h. The format is functional. The method in brief: (§1)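 Immature Sprague-Dawley female rats, 21–23 days old, seven to nine per group, injected s.c. on 3 consecutive days with test compound suspended in 0.2 mL propylene glycol–saline (1:1 v/v). Vehicle-only controls. Autopsy 24 h after the final dose, uterine wet weight recorded. Agonist activity computed as (C₀ − V)(100)/(E − V), with E the E₂-alone mean.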

Experiment [2] deals with Rattus norvegicus. Kind of experiment: Anti-uterotrophic effects in rats following 3 x 0.1 mg s.c. over 72h. The experiment is classed as functional. In a few lines: (§2)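 Immature female Sprague-Dawley rats (21–23 days), groups of seven to nine, given test compound suspended in 0.2 mL propylene glycol–saline (1:1 v/v) s.c. daily for 3 consecutive days, plus 1 μg E₂ per animal at a separate site. Controls got E₂ plus vehicle. Uterine wet weight taken at autopsy 24 h after the last injection. Inhibition computed as (E − C₁)(100)/(E − V).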

Experiment [3] concerns the target T1, Estrogen receptor (Rattus norvegicus) (UniProt P06211+Q62986). Kind of experiment: Relative binding against estrogen receptor of rat uterine cytosol by [2-4-3H] estradiol. The experiment is classed as protein assay. In a few lines: (§3)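 Uterine cytosol (1 uterine equiv/mL) from immature rats primed s.c. with 1 μg E₂ for 3 days, incubated 18 h at 4 °C with [³H]E₂ (5 × 10⁻⁹ M) and test compound (10⁻⁴–10⁻⁹ M) in triplicate. Medium was Tris-HCl/EDTA/azide buffer, pH 7.4, with 7% DMF. Free ligand removed with charcoal-dextran for 20 min before scintillation counting. Results expressed relative to E₂ = 100, mean ± SD of ≥3 determinations.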

Experiment [4] has as its system Rattus norvegicus. Kind of experiment: Inhibition of E2 effects in rats by 0.1 mg s.c. The format is functional. The method in brief:
as §2

Experiment [5] deals with Rattus norvegicus. Kind of experiment: Uterotrophic effects in rats following 3 x 0.1 mg s.c. over 72h. The experiment is classed as functional, Uterus. In a few lines:
as §1

Experiment [6] has as its system Rattus norvegicus. Kind of experiment: Anti-uterotrophic effects in rats following 3 x 1 mg s.c. over 72h. The experiment is classed as functional. The method in brief:
as §2

Experiment [7] relates to Rattus norvegicus. In words: Estrogenicity in rats following 3 x 1 mg s.c. over 72h. The experiment is classed as functional. In a few lines:
as §1

In experiment [8] the test system is Rattus norvegicus. Kind of experiment: Inhibition of E2 effects in rats by 1 mg s.c. The format is functional. The method in brief: as §2
Experiment [9] relates to Rattus norvegicus. Kind of experiment: Uterotrophic effects in rats following 3 x 1 mg s.c. over 72h. The format is functional, Uterus. In a few lines: as §1
The target of experiment [10] is T1, Estrogen receptor (Rattus norvegicus). In words: Relative binding affinity against estrogen receptor of rat uterine cytosol by [2-4-3H] estradiol; No detectable affinity at 100 uM. The method in brief:
as §3

Usually Inhibition stands for the share of the control response that was lost under treatment. Low values mean a response near the control, high ones a response far below the control. As for `C/C(=C(/C(=O)c1ccc(O)cc1)c1ccccc1)c1ccccc1`, the Estrogenic effect with Rattus norvegicus [1] amounted to 83%. Also, the results for the Uterine weight in the experiment with Rattus norvegicus [2] and with Rattus norvegicus [5] were 44.7 mg and 46.4 mg, respectively. Moreover, the RBA in experiment [3] is 3.6%. Also, the Inhibition in the experiment on Rattus norvegicus [4] is reported as 21%.
Turning to `O=C(c1ccccc1)c1c(-c2ccc(O)cc2)oc2ccccc12`, the Uterine weight in the experiment with Rattus norvegicus [6] worked out at 47.4 mg; in the experiment with Rattus norvegicus [9], 13.7 mg. Moreover, the Estrogenic effect in the experiment with Rattus norvegicus [7] stood at 0%. Moreover, the RBA in experiment [3] came out at 0.12%. Further, the Inhibition with Rattus norvegicus [8] came to 0%.
Take `O=C(c1ccc(O)cc1)c1oc2cc(O)ccc2c1-c1ccc(O)cc1`: the values for the Uterine weight in the experiment on Rattus norvegicus [6] and in the experiment on Rattus norvegicus [9] were 48.3 mg and 26.3 mg, respectively. Also, in the experiment on Rattus norvegicus [7], the Estrogenic effect was determined as 31%. The RBA in experiment [3] amounted to 2.7%. For the same compound, in the experiment on Rattus norvegicus [8], the Inhibition was 23%.
For `O=C(c1ccc(O)cc1)c1c(-c2ccccc2)oc2cc(O)ccc12`, in that order: 38 mg, 22.4 mg, 25%, 2.1% and 37%.
In turn, `COc1ccc(-c2c(-c3ccccc3)oc3cc(O)ccc23)cc1` registered an RBA in [3] of 0.01%.
With `Oc1ccc(-c2c(-c3ccccc3)coc2-c2ccccc2)cc1`, the Estrogenic effect with Rattus norvegicus [1] was 0%. The Uterine weight was determined as 42.8 mg with Rattus norvegicus [2] and 16.7 mg in the experiment with Rattus norvegicus [5]. Also, the RBA in [3] was found to be 4.5%. Besides, the Inhibition in the experiment on Rattus norvegicus [4] amounted to 0%.
With `O=C(c1ccc(OCCN2CCCC2)cc1)c1c(-c2ccccc2)oc2ccccc12`, the figures for the Uterine weight with Rattus norvegicus [6] and with Rattus norvegicus [9] were 56.1 mg and 16.7 mg, respectively. Besides, the Estrogenic effect with Rattus norvegicus [7] was determined as 0%. The RBA in experiment [3] was 0.01%. The Inhibition in the experiment with Rattus norvegicus [8] is 0%.
For `COc1ccc2c(-c3ccc(O)cc3)c(-c3ccccc3)oc2c1`, the RBA in experiment [3] was 0.01%.
Regarding `O=C(c1ccc(O)cc1)c1c(-c2ccc(O)cc2)oc2ccccc12`, the Uterine weight in the experiment with Rattus norvegicus [6] is 59.3 mg; in the experiment on Rattus norvegicus [9], 13.1 mg. The same compound gave an Estrogenic effect in the experiment on Rattus norvegicus [7] of 0%. Moreover, in [3], the RBA is 1.7%. Besides, in the experiment with Rattus norvegicus [8], the Inhibition is recorded as 0%.
Regarding `O=C(c1ccccc1)c1c(-c2ccc(O)cc2)oc2cc(O)ccc12`, the Uterine weight turned out to be 43.2 mg in the experiment on Rattus norvegicus [6] and 26.6 mg in the experiment with Rattus norvegicus [9]. The Estrogenic effect with Rattus norvegicus [7] was found to be 35%. For the same compound, the RBA in [3] is 0.72%. Further, in the experiment with Rattus norvegicus [8], the Inhibition stood at 0%.
Regarding `Oc1ccc(-c2coc(-c3ccccc3)c2-c2ccccc2)cc1`, the Estrogenic effect in the experiment on Rattus norvegicus [1] was determined as 100%. The Uterine weight was found to be 57.6 mg in the experiment with Rattus norvegicus [2] and 48.9 mg in the experiment with Rattus norvegicus [5]. Moreover, the RBA in experiment [3] worked out at 3%. The same compound displayed an Inhibition with Rattus norvegicus [4] of 0%.
For `C/C(=C(/C(=O)c1ccc(OCCN2CCCC2)cc1)c1ccccc1)c1ccccc1`, in that order: 38%, 43.1 mg, 30.6 mg, 0.008% and 26%.
Compound `C/C(=C(\C(=O)c1ccc(O)cc1)c1ccccc1)c1ccccc1` showed an Estrogenic effect in the experiment on Rattus norvegicus [1] of 0%. Besides, the Uterine weight was found to be 47.3 mg with Rattus norvegicus [2] and 19.8 mg in the experiment on Rattus norvegicus [5]. For the same compound, the RBA in experiment [3] was 0.54%. Besides, the Inhibition with Rattus norvegicus [4] was determined as 14%.
On the same counts, the results for `C/C(=C(\C(=O)c1ccc(OCCN2CCCC2)cc1)c1ccccc1)c1ccccc1` are 0%, 46.6 mg, 18 mg, 0.24% and 16%.
Take `O=C(c1ccc(O)cc1)c1c(-c2ccccc2)oc2ccccc12`: the Uterine weight turned out to be 50.7 mg with Rattus norvegicus [6] and 16.3 mg in the experiment with Rattus norvegicus [9]. For the same compound, the Estrogenic effect in the experiment with Rattus norvegicus [7] is given as 10%. For the same compound, the RBA in [3] was 5.3%. In addition, the Inhibition with Rattus norvegicus [8] is recorded as 0%.
`c1ccc(-c2coc(-c3ccccc3)c2-c2ccc(OCCN3CCCC3)cc2)cc1` came in with an Estrogenic effect with Rattus norvegicus [1] of 31%. In addition, the results for the Uterine weight in the experiment with Rattus norvegicus [2] and in the experiment with Rattus norvegicus [5] were 53.9 mg and 26.4 mg, respectively. The same compound had an RBA in [3] of 0.84%. Further, the Inhibition in the experiment on Rattus norvegicus [4] amounted to 0%.
On the same counts, the results for `O=C(/C(=C\c1ccccc1)c1ccccc1)c1ccc(O)cc1` are 33%, 70.4 mg, 22.2 mg, 0.06% and 0%.
Consider `Oc1ccc(-c2c(-c3ccccc3)oc3cc(O)ccc23)cc1`, for which the Uterine weight in the experiment on Rattus norvegicus [6] amounted to 46.5 mg; in the experiment on Rattus norvegicus [9], 14.6 mg. The Estrogenic effect in the experiment with Rattus norvegicus [7] was 0%. The RBA in experiment [3] was 1.6%. The same compound gave an Inhibition in the experiment on Rattus norvegicus [8] of 0%.
Take `O=C(/C(=C/c1ccccc1)c1ccccc1)c1ccc(O)cc1`: the Estrogenic effect in the experiment with Rattus norvegicus [1] stood at 68%. The values for the Uterine weight in the experiment on Rattus norvegicus [2] and with Rattus norvegicus [5] were 78.1 mg and 49.4 mg, respectively. Also, the RBA in experiment [3] is 1.8%. The Inhibition with Rattus norvegicus [4] was 0%.
For the compound `Cl.O=C(c1ccccc1)c1c(-c2ccc(OCCN3CCCC3)cc2)oc2ccccc12`, the Uterine weight with Rattus norvegicus [6] was found to be 29.6 mg; in the experiment with Rattus norvegicus [9], 27.7 mg. For the same compound, the Estrogenic effect with Rattus norvegicus [7] turned out to be 38%. Besides, the RBA in [3] was found to be 0.3%. The Inhibition with Rattus norvegicus [8] is listed as 58%.
`c1ccc(-c2occ(-c3ccc(OCCN4CCCC4)cc3)c2-c2ccccc2)cc1`: the Estrogenic effect in the experiment with Rattus norvegicus [1] came out at 61%. Besides, the Uterine weight in the experiment on Rattus norvegicus [2] turned out to be 52.1 mg; in the experiment on Rattus norvegicus [5], 35.6 mg. The RBA entry in experiment [10] was “inactive”. Also, the Inhibition with Rattus norvegicus [4] was found to be 0%.
As to `Oc1ccc(-c2oc3cc(O)ccc3c2-c2ccc(O)cc2)cc1`, the Uterine weight in the experiment on Rattus norvegicus [6] was found to be 39.6 mg; in the experiment on Rattus norvegicus [9], 21.2 mg. In the experiment with Rattus norvegicus [7], the Estrogenic effect is recorded as 22%. Further, in [3], the RBA was 7.8%. The compound also yielded an Inhibition in the experiment on Rattus norvegicus [8] of 30%.
For `COc1ccc2c(-c3ccc(OCCN4CCCC4)cc3)c(-c3ccccc3)oc2c1`, in that order: 61.4 mg, 35.4 mg, 57%, 0.01% and 0%.

Values taken from ChEMBL document CHEMBL1124544, “Structure-activity relationship of antiestrogens: a study using triarylbutenone, benzofuran, and triarylfuran analogues as models for triarylethylenes and triarylpropenones” (1989).
